Assay results gathered from unrelated publications.
Lines come from different studies, so protocols differ. pIC50: −log10 of the molar value.

| Compound | cell line | observed | mode | method | time | notes | pIC50 |
| --- | --- | --- | --- | --- | --- | --- | --- |
| COc1cc(/C=C/c2cc(/C=C/c3cccc4cnccc34)[nH]n2)ccc1O | CHO-K1 | cell growth or viability |  | MTT | 72 h |  | 5.08 |
| CSc1ccc(-c2nc3ccc(C)cc3[nH]2)cc1 | human Rhabdomyosarcoma cell | cell growth or viability |  | MTT | 48 h |  | 4.41 |
| COc1cc(/C=C/C(=O)CC(=O)/C=C/c2ccc(O)c(OC)c2)ccc1O | CHO-K1 | cell growth or viability |  | SRB | 72 h |  | 4.47 |
| Fc1ccc(-c2nc3ccccc3n2Cc2ccccc2)cc1 | human Rhabdomyosarcoma cell | cell growth or viability |  | MTT |  |  | 4.55 |
| COCCCN1C(/C=C/c2cccnc2)=CC(=O)CC1c1cccnc1 (stereo not shown) | CHO-K1 | cell growth or viability |  | SRB | 72 h |  | < 4.12 |
| O=C(O)Cc1ccccc1Nc1c(Cl)cccc1Cl | RAW264.7 | IL-6 release | inhibitor |  |  | LPS-stimulated | 4.99 |
| C(=C\c1c[nH]c2ccccc12)/c1cc(/C=C/c2cccs2)[nH]n1 | CHO-K1 | cell growth or viability |  | SRB | 72 h |  | 4.79 |
| CC(C)C[C@H](NC(=O)[C@H](Cc1ccccc1)NC(=O)c1cnccn1)B(O)O | OV56 | cell growth or viability |  | ATP luminescence |  |  | 7.96 |
| O=C(/C=C(O)/C=C/c1ccccn1)/C=C/c1c[nH]c2ccccc12 | CHO-K1 | cell growth or viability |  | SRB | 72 h |  | 4.46 |
| Cc1ccc2nc(-c3cccc(O)c3)[nH]c2c1 | human Rhabdomyosarcoma cell | cell growth or viability |  | MTT | 48 h |  | 4.71 |
